According to ChEMBL document CHEMBL1833940, “Discovery of 3-(2,6-dichloro-3,5-dimethoxy-phenyl)-1-{6-[4-(4-ethyl-piperazin-1-yl)-phenylamino]-pyrimidin-4-yl}-1-methyl-urea (NVP-BGJ398), a potent and selective inhibitor of the fibroblast growth factor receptor family of receptor tyrosine kinase” (J Med Chem, 2011):
Activity calls are given as the source filed them. The rule behind the calls is not given here.

Legend:
Cytochrome P450 2C9 = Cytochrome P450 2C9 (Homo sapiens, UniProt P11712); assay: Inhibition of CYP2C9 using MFC as substrate; assay type: ADME
Method in brief: (§1)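 Human CYP450 inhibition was measured with isoform-specific fluorogenic probe substrates: CEC for 1A2 and 2C19, MFC for 2C9, AMMC for 2D6. Incubation was at 37 °C with an NADPH-regenerating system in 384-well format. Metabolite was quantified by fluorescence, and IC50 was obtained by curve fitting.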

Cytochrome P450 1A2 = target: T1, Cytochrome P450 1A2 (Homo sapiens, UniProt P05177); assay: Inhibition of CYP1A2 using CEC as substrate; assay type: ADME; method in brief: as §1
T1 sequence (P05177 whole entry): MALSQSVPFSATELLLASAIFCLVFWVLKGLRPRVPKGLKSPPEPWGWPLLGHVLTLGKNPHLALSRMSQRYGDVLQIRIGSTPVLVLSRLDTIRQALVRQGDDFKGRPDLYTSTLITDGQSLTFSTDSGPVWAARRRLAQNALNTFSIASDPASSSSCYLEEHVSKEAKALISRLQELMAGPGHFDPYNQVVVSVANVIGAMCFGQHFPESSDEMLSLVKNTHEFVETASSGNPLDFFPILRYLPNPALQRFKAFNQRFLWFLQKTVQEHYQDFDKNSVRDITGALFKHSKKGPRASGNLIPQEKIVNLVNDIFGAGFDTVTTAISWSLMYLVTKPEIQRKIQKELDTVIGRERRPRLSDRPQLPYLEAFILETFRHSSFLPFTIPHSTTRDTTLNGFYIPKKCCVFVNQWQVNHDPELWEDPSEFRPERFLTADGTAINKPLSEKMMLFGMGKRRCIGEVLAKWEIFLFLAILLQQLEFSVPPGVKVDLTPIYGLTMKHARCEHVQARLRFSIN

[1] = target: Tyrosine-protein kinase Lyn (Homo sapiens, UniProt P07948); assay: Inhibition of recombinant LYN kinase
Method in brief: (§2)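 Purified recombinant kinases under optimized conditions, with peptide substrates and ATP at each kinase's Km. Phosphorylation was read out by microfluidic mobility shift, and IC50 values were obtained.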

[2] = Inhibition of BCR-ABL-mediated proliferation of mouse BAF3 cells transformed with TEL-Kinase construct; assay type: cell-based
[3] = Cmax in plasma of RT112/luc1 cells implanted athymic nude mouse at 5 mg/kg, iv by LC/MS/MS analysis; assay type: ADME, organism-based; design: dose 5 mg/kg, route intravenous
Method in brief: (§3)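 Female athymic nude mice carried subcutaneous RT112/luc1 tumors (5×10^6 cells, 50% Matrigel; about 300–400 mm3). Dosing was either 5 mg/kg iv by tail vein in NMP/PEG200 (1:9) or 20 mg/kg oral suspension in PEG300/D5W (2:1). Groups of mice (n = 4) were sacrificed at 0.083–24 h. Plasma and tumor levels were measured by LC-MS/MS (LOQ 5 ng/mL, 10 ng/g).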

[4] = Cmax in plasma of RT112/luc1 cells implanted athymic nude mouse at 20 mg/kg, po by LC/MS/MS analysis; assay type: ADME, organism-based; design: dose 20 mg/kg, route oral; method in brief: as §3
[5] = Volume of distribution at steady state in RT112/luc1 cells implanted athymic nude mouse at 5 mg/kg, iv by LC/MS/MS; assay type: ADME, organism-based; design: dose 5 mg/kg, route intravenous; conditions: in vivo, read-out: Vdss
Method in brief: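 Female athymic nude mice carrying subcutaneous RT112/luc1 tumors (ca. 300–400 mm3). Dosing was 5 mg/kg iv by tail vein in NMP/PEG200 (1:9) or 20 mg/kg by oral gavage as a suspension in PEG300/D5W (2:1). Groups (n = 4) were sacrificed from 0.083 to 24 h. Plasma and tumor were measured by LC-MS/MS (LOQ 5 ng/mL, 10 ng/g). Noncompartmental analysis used the linear trapezoidal AUC; F was calculated from dose-normalized AUC.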

[6] = Antiproliferative activity against human JMSU1 cells overexpressing wild type FGFR3 after 72 hrs; assay type: functional, cell-based; conditions: JMSU-1, 72 h
Method in brief: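 Bladder cancer lines from ATCC or DSMZ were seeded in 96-well plates (RT4, RT112 at 8500 cells/well; others at 5000 cells/well) in growth medium. Compound dilutions or DMSO were added 24 h later and incubated 72 h. Cells were fixed with glutaraldehyde, stained with 0.05% methylene blue and eluted with 3% HCl, then OD650 nm was read.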

[7] = target: MAP kinase-activated protein kinase 2 (Homo sapiens, UniProt P49137); assay: Inhibition of recombinant MK2
Method in brief: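 Purified recombinant kinases with peptide substrates and ATP at each kinase's Km. Read-out was microfluidic mobility shift.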

[8] = target: MAP kinase-interacting serine/threonine-protein kinase 1 (Homo sapiens, UniProt Q9BUB5); assay: Inhibition of recombinant MNK1
Method in brief: (§4)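 Purified recombinant kinases under optimized conditions with peptide substrates. ATP was set at each kinase's Km. Phosphorylation was read by microfluidic mobility-shift separation of substrate and product; IC50 determined.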

[9] = target: Serine/threonine-protein kinase PAK 2 (Homo sapiens, UniProt Q13177); assay: Inhibition of recombinant PAK2; method in brief: as §4
[10] = target: Mitogen-activated protein kinase 1 (Homo sapiens, UniProt P28482); assay: Inhibition of recombinant ERK2; method in brief: as §4
Ephrin type-A receptor 4 = Ephrin type-A receptor 4 (Homo sapiens, UniProt P54764); assay: Inhibition of recombinant EPHA4; method in brief: as §4
[11] = target: Tyrosine-protein kinase JAK1 (Homo sapiens, UniProt P23458); assay: Inhibition of recombinant JAK1; method in brief: as §4
[12] = target: Phosphatidylinositol 4,5-bisphosphate 3-kinase catalytic subunit beta isoform (Homo sapiens, UniProt P42338); assay: Inhibition of recombinant PI3Kbeta by luminescent kinase assay
[13] = target: Tyrosine-protein kinase SYK (Homo sapiens, UniProt P43405); assay: Inhibition of recombinant SYK; method in brief: as §2
[14] = target: Phosphatidylinositol 4-kinase beta (Homo sapiens, UniProt Q9UBF8); assay: Inhibition of PI4Kbeta by luminescent kinase assay
Rattus norvegicus [15] = assay: Inhibition of FGFR autophosphorylation in RT112 tumor bearing nude rowett rat assessed as decrease in pFRS2 concentration at 4.25 mg/kg, po administered as a single dose by Western blot analysis; assay type: functional, organism-based; design: dose 4.25 mg/kg
Method in brief: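 RT112 tumor-bearing nude Rowett rats (n = 4) received a single oral dose of monophosphate salt at 4.25 or 8.51 mg/kg free base. Tumors were collected at time points up to 24 h and lysed in Tris/Triton buffer with vanadate and protease inhibitors. Western blots were run for pFRS2(Tyr196) and pMAPK, with total FRS2, total MAPK or β-tubulin as loading controls.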

Rattus norvegicus [16] = assay: Toxicity in nude Rowett rat xenografted with human RT112 cells assessed as weight loss at 10 mg/kg, po qd administered for 20 days; assay type: organism-based, RT-112; design: dose 10 mg/kg, route oral; conditions: in vivo, 480 h
Method in brief: (§5)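 Female nude Rowett rats carried subcutaneous RT112 tumors (1 × 10^6 cells in Matrigel), starting at about 100 mm3. The monophosphate salt was gavaged daily for 20 days at 5, 10 or 15 mg/kg (free base) in acetate buffer pH 4.6/PEG300 (1:1), n = 8. Body weight and morbidity were monitored; ANOVA with Dunnett's test.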

Rattus norvegicus [17] = assay: Toxicity in nude Rowett rat xenografted with human RT112 cells assessed as weight loss at 15 mg/kg, po qd administered for 20 days; assay type: organism-based, RT-112; design: dose 15 mg/kg, route oral; conditions: in vivo, 480 h; method in brief: as §5

MAP kinase-interacting serine/threonine-protein kinase 1, sequence (Q9BUB5 whole entry): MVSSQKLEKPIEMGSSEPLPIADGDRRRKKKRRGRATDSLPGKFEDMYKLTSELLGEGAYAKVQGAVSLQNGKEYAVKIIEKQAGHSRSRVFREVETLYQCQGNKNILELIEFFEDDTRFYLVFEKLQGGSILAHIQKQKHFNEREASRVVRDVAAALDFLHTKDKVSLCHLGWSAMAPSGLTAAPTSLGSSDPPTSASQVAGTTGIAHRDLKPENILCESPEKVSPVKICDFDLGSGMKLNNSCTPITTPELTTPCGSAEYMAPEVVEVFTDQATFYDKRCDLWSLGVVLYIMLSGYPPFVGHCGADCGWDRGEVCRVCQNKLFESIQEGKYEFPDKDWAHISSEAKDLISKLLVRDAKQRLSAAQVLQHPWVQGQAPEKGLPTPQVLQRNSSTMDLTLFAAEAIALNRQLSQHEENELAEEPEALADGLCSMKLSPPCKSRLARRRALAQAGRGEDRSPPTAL
Phosphatidylinositol 4,5-bisphosphate 3-kinase catalytic subunit beta isoform, sequence (P42338 whole entry, canonical isoform): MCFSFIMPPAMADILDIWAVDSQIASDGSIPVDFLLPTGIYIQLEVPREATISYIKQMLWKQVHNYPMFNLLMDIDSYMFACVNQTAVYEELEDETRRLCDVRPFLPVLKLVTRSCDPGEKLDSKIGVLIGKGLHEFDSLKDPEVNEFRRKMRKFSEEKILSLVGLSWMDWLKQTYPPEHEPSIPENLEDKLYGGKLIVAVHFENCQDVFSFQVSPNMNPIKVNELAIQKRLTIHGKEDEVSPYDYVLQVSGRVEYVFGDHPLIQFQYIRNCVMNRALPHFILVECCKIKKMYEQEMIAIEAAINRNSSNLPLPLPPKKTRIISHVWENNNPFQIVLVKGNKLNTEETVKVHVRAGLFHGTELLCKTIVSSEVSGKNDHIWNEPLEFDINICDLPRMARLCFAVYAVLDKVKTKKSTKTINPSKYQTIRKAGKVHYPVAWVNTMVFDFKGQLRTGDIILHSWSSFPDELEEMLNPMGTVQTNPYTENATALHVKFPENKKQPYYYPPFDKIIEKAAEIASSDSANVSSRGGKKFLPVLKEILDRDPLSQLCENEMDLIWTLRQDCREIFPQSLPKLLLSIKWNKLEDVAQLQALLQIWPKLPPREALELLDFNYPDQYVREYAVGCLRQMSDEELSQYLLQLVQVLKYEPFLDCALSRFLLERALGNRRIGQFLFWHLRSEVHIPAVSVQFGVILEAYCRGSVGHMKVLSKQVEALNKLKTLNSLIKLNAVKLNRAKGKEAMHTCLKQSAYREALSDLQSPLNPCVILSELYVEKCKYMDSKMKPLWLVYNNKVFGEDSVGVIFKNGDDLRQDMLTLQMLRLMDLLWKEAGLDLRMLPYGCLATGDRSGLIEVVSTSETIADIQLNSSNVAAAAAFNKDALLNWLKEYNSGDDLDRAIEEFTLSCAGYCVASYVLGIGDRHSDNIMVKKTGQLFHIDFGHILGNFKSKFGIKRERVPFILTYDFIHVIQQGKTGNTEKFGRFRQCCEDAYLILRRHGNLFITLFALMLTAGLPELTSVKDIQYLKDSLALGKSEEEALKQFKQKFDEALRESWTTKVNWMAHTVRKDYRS
Ephrin type-A receptor 4, sequence (P54764 whole entry): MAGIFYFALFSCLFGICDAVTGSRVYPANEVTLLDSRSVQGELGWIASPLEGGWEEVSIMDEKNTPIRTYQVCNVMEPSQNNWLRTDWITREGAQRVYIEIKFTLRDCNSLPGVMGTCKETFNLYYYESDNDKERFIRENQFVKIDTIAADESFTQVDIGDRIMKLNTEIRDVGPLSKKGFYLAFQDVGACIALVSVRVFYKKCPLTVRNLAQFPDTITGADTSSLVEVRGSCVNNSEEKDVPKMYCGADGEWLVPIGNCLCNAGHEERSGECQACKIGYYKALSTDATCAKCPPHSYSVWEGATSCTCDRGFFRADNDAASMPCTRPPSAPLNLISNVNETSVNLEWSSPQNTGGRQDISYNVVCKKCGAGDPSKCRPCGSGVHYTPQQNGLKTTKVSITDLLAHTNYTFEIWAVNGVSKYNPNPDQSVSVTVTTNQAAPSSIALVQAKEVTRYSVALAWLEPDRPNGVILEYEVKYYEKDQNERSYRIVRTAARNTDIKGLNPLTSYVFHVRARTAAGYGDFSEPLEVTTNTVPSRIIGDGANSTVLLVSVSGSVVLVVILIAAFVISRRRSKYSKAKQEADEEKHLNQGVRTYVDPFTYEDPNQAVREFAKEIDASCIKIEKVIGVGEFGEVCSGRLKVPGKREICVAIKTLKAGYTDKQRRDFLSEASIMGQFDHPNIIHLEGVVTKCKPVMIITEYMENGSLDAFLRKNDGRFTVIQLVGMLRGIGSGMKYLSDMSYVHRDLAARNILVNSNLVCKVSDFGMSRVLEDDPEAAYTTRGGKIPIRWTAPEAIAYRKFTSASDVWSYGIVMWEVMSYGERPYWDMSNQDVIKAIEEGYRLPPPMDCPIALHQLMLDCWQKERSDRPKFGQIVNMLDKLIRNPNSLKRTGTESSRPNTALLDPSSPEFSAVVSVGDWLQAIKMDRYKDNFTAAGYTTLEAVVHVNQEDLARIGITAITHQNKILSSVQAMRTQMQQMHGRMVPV
MAP kinase-activated protein kinase 2, sequence (P49137 whole entry): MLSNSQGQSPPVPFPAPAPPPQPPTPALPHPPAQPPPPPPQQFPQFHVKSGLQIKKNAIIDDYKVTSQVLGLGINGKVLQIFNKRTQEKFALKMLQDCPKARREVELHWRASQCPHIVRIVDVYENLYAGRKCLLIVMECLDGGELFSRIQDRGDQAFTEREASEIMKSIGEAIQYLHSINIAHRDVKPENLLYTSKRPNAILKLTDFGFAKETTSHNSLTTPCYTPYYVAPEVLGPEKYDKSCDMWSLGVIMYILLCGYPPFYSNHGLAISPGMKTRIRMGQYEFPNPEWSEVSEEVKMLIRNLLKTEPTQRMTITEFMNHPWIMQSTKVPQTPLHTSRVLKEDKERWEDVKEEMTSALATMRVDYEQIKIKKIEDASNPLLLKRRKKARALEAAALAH
Tyrosine-protein kinase JAK1, sequence (P23458 whole entry, canonical isoform): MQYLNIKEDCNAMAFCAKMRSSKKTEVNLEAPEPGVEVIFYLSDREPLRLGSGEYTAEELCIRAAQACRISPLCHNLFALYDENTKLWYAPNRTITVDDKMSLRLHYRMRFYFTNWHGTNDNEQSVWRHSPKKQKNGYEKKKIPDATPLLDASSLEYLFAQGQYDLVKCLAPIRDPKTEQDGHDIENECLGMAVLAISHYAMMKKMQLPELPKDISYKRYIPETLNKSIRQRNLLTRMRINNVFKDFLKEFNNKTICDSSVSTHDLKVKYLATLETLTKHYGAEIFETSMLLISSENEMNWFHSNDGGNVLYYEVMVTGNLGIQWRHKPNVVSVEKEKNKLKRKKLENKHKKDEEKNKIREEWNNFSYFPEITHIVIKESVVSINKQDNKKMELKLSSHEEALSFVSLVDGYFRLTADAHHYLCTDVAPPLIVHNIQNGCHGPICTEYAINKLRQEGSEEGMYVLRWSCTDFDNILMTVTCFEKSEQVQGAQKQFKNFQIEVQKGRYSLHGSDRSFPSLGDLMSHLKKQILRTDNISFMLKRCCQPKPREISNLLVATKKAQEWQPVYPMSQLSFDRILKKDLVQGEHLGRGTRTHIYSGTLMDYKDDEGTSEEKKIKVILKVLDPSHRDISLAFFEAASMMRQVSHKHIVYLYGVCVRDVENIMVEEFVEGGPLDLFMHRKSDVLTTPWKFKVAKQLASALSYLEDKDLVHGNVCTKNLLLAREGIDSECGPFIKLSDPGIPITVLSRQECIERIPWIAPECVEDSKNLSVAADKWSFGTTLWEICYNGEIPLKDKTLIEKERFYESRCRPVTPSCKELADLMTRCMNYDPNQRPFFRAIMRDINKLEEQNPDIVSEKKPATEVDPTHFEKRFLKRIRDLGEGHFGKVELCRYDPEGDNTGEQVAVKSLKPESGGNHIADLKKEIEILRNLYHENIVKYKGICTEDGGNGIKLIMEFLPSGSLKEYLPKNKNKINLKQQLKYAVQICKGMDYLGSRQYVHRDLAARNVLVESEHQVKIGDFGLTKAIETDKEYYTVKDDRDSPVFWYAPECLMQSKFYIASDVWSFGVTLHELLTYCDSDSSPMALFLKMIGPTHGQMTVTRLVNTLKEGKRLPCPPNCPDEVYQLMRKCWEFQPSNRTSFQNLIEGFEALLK
Mitogen-activated protein kinase 1, sequence (P28482 whole entry): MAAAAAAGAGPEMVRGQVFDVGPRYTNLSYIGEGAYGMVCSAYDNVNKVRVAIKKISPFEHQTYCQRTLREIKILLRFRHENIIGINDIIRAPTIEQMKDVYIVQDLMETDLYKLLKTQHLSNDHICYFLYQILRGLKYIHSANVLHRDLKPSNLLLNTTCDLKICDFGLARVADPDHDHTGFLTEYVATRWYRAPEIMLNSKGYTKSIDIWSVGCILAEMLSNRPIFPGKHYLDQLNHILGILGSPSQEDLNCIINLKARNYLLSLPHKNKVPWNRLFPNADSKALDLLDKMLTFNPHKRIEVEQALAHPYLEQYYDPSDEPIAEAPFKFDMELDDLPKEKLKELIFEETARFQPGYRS
Cytochrome P450 2C9, sequence (P11712 whole entry, canonical isoform): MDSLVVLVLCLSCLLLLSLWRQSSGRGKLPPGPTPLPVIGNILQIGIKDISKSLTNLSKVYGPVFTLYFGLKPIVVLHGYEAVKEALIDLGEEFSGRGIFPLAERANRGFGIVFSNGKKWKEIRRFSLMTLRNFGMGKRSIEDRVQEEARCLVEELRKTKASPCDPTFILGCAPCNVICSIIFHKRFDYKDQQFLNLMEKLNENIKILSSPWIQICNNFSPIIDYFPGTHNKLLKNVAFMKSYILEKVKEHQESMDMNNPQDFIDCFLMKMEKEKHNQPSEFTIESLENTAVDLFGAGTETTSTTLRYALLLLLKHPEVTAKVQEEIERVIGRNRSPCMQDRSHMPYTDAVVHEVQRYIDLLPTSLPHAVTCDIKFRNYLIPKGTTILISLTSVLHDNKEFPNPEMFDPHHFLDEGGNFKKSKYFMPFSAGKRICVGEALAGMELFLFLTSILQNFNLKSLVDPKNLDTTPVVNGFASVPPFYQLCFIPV

- IC50 (Cytochrome P450 2C9): > 10 µM
- IC50 (Cytochrome P450 1A2): > 10 µM
- IC50 [1]: 0.3 µM
- Cmax [3]: 860 nM
- Cmax [4]: 420 nM
- Vd [5]: 26 L/kg
- IC50 [7]: > 10 µM
- IC50 [8]: > 10 µM
- IC50 [9]: > 10 µM
- IC50 [10]: > 10 µM
- IC50 (Ephrin type-A receptor 4): > 10 µM
- IC50 [11]: > 10 µM
- IC50 [12]: > 9 µM
- IC50 [13]: > 10 µM
- IC50 [14]: > 9 µM
SMILES: CCN1CCN(c2ccc(Nc3cc(N(C)C(=O)Nc4c(Cl)c(OC)cc(OC)c4Cl)ncn3)cc2)CC1.O=P(O)(O)O [INFIGRATINIB PHOSPHATE]
- IC50 [2]: 2.19 µM
- IC50 [6]: 0.015 µM
- inhibition (Rattus norvegicus [15]): Active
- Activity (Rattus norvegicus [16]): 4%
- Activity (Rattus norvegicus [17]): 9%
